Entries after “also recorded” stand apart in the source; their conditions may differ.
Tested on: male albino mice
Assay: Neurotoxicity, rotarod test
Format: in vivo
Details: 0.5 and 4 h
Summary of the method: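 Male albino mice (25–30 g) were trained on a rotating rod (3.2 cm outer diameter, 10 rpm). Test compound was given at 30, 100 and 300 mg/kg, and mice were checked at 0.5 and 4 h. Neurotoxicity was failure to keep balance on the rod for 1 min, across three trials. The toxic dose was the dose at which 50% of animals fell.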

| Compound | Neurotoxicity (result in words) |
| --- | --- |
| COc1ccc2ccc(C(/C=C/c3c[nH]c4ccccc34)N3C=CC(C(=O)O)C=C3)cc2c1 (centres unmarked) [5g, (E)-1-(3-(1H-indol-3-yl)-1-(7-methoxynaphthalen-2-yl)allyl)-1,4-dihydropyridine-4-carboxylic acid] | neurotoxic; also recorded: motor impairing |
| Cc1ccc2ccc(C(/C=C/c3c[nH]c4ccccc34)N3C=CC(C(=O)O)C=C3)cc2c1 (centres unmarked) [5i, (E)-1-(3-(1H-indol-3-yl)-1-(7-methylnaphthalen-2-yl)allyl)-1,4-dihydropyridine-4-carboxylic acid] | neurotoxic |

From PMC10790741 (Journal of Pharmacy & Bioallied Sciences, 2023)
